Square brackets hold non-standard residues; d marks the D form. Peptide text beside a SMILES is read from it. * marks the point of attachment. Dolaproine = CO[C@@H]([C@@H]1CCCN1)[C@@H](C)C(=O)O; Dil = CC[C@H](C)[C@H](NC)[C@@H](CC(=O)O)OC; X1 = C[C@@H](N*)[C@@H](O)c1ccccc1; NMeV = CN[C@H](C(=O)O)C(C)C
Legend:
[1] = cited from earlier work
[2] = tested on: Py230 tumors; assay: Therapeutic study, Py230 syngeneic tumors; assay type: in vivo, mice
Outline: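 Tumors reach 5–7 mm diameter in 5–6 weeks. Test compound (MMAE conjugate) dosed at 0.2mg/kg MMAE, ~6.5 nanomoles of conjugate. Free MMAE and controls run alongside. Tumor volume followed.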

Which maximum tolerated dose [1] does the source give for `CC[C@H](C)[C@@H]([C@@H](CC(=O)N1CCC[C@H]1[C@H](OC)[C@@H](C)C(=O)N[C@H](C)[C@@H](O)c1ccccc1)OC)N(C)C(=O)[C@@H](NC(=O)[C@@H](NC)C(C)C)C(C)C` [MMAE, Monomethylauristatin E] (H-[NMeV]V[Dil][Dolaproine]-X1) here?
Its maximum tolerated dose is 0.5 to 1.0 mg/kg.

And the “final tumor mass, dose finding” value ([2]; Py230, MMAE at concentrations up to 0.6mg/kg)?
Its value is “Only the tumors treated at the highest dose had a reduction in final mass”.

And the “effect on tumor growth” value ([2]; Py230, immunocompetent mice, 0.2mg/kg MMAE)?
The value was “no impact on tumor growth”.

From article PMC4051287 (Molecular cancer therapeutics, 2014)
